In ChEMBL document CHEMBL4828701, “An Integrated Strategy for the Detection, Dereplication, and Identification of DNA-Binding Biomolecules from Complex Natural Product Mixtures” (J Nat Prod, 2021):
Active and inactive are the calls of the source. The calls are words filed in the database; no cut-off is given here.

Experiments:
HCC1937 = assay: Antiproliferative activity against human HCC1937 assessed as cell growth inhibition after 48 hrs by SRB assay; assay type: functional
In short: (§1)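 HCC1937, HCC70 and SJCRH30 cells in RPMI-1640 with 10% FBS and 50 μg/mL gentamicin, 37 °C, 5% CO2, used within 4 months of thaw. Plated cells adhered overnight before 48 h compound exposure (DMSO 0.5% v/v final). Read-out was SRB, with GI50 by nonlinear regression from 3 or 4 experiments ±SEM.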

MDA-MB-453 = assay: Antiproliferative activity against human MDA-MB-453 assessed as cell growth inhibition after 48 hrs by SRB assay; assay type: functional
In short: (§2)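 MDA-MB-231 and MDA-MB-453 cells in modified IMEM with 5% FBS and 30 μg/mL gentamicin, 37 °C, 5% CO2, used within 4 months of thaw. After overnight adherence, cells had 48 h compound treatment (DMSO 0.5% v/v final). Growth was read by SRB assay, with GI50 from nonlinear regression as the mean of 3 or 4 experiments ±SEM.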

MDA-MB-231 = assay: Antiproliferative activity against human MDA-MB-231 assessed as cell growth inhibition after 48 hrs by SRB assay; assay type: functional; conditions: for CC50: read-out: LC50 (the source's name); in short: as §2
A673 = assay: Antiproliferative activity against human A673 assessed as cell growth inhibition after 48 hrs by SRB assay; assay type: functional; conditions: for CC50: read-out: LC50 (the source's name)
In short: (§3)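 A-673 and HCC1806 cells in RPMI-1640 with 5% FBS, 37 °C, 5% CO2, used within 4 months of thaw. Cells were plated and left overnight, then exposed to compounds in DMSO (0.5% v/v final) for 48 h. SRB staining followed, with GI50 fitted by nonlinear regression, as the mean of 3 or 4 experiments ±SEM.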

SJRH30 = assay: Antiproliferative activity against human SJRH30 assessed as cell growth inhibition after 48 hrs by SRB assay; assay type: functional; in short: as §1
HCC1806 = assay: Antiproliferative activity against human HCC1806 assessed as cell growth inhibition after 48 hrs by SRB assay; assay type: functional; conditions: for CC50: read-out: LC50 (the source's name); in short: as §3
HCC70 = assay: Antiproliferative activity against human HCC70 assessed as cell growth inhibition after 48 hrs by SRB assay; assay type: functional; conditions: for CC50: read-out: LC50 (the source's name); in short: as §1
[1] = Aqueous solubility of the compound; conditions: buffer
Salmon testes DNA [2] = assay: Covalent binding affinity to salmon DNA measured after 30 mins by UV based spectroscopic method; assay type: nucleic-acid assay; conditions: Salmo salar
In short: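 After 30 min room-temperature incubation with salmon sperm DNA in TE/15% glycerol buffer and 100 kDa ultrafiltration, retained complexes were washed with 30% MeOH (3× 5000g, 10 °C). Ligands were then released with 95% MeOH/1% formic acid for 20 min, refiltered, dried, taken up in MeOH, and analysed by LC-PDA-MS/MS against no-DNA controls.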

Salmon testes DNA [3] = assay: Binding affinity to salmon DNA groove measured after 30 mins by UV based spectroscopic method; assay type: nucleic-acid assay; conditions: Salmo salar
In short: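 Compounds (typically 5–50 μg) in 200 μL water/MeOH were added to 400 μL salmon sperm DNA stock (1 mg/mL in 10 mM Tris, 1 mM EDTA, pH 8.0, 15% glycerol) and incubated 30 min at room temperature. Samples were ultrafiltered (100 kDa, 5000g, 10 °C), and filtrate peak areas (UV 254 nm, LC-PDA-MS/MS) were compared with no-DNA buffer controls.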

SMILES	GI50 (HCC1937) [µM]	TGI (HCC1937) [µM]	GI50 (MDA-MB-453) [µM]	TGI (MDA-MB-453) [µM]	GI50 (MDA-MB-231) [µM]	TGI (MDA-MB-231) [µM]	CC50 (MDA-MB-231) [µM]	GI50 (A673) [µM]	TGI (A673) [µM]	CC50 (A673) [µM]	GI50 (SJRH30) [µM]	TGI (SJRH30) [µM]	GI50 (HCC1806) [µM]	TGI (HCC1806) [µM]	CC50 (HCC1806) [µM]	GI50 (HCC70) [µM]	TGI (HCC70) [µM]	CC50 (HCC70) [µM]	solubility [1]	also measured
COc1ccc2cc1Oc1ccc(cc1)C[C@H]1c3c(cc4c(c3Oc3cc5c(cc3OC)CCN(C)[C@@H]5C2)OCO4)CCN1C [CEPHARANTHINE]	6	14	5.5	7.8	5.3	7.7	12	4.5	5.8	7.5	3.8	5.7	7.2	12	19	5.8	9.6	17	–	–
Cc1c2ccncc2c(C)c2c1[nH]c1ccccc12 [ELLIPTECINE]	–	–	–	–	–	–	–	–	–	–	–	–	–	–	–	–	–	–	Insoluble	–
O=NN(CCCl)C(=O)NCCCl [CARMUSTINE]	–	–	–	–	–	–	–	–	–	–	–	–	–	–	–	–	–	–	Insoluble	Activity (Salmon testes DNA [2]): Active
Nc1c2ccccc2nc2ccccc12 [AMINACRINE]	–	–	–	–	–	–	–	–	–	–	–	–	–	–	–	–	–	–	Insoluble	–
COc1cc2c(cc1O)[C@@H](Cc1ccc(O)c(Oc3ccc(C[C@@H]4c5cc(OC)c(OC)cc5CCN4C)cc3)c1)N(C)CC2 [DARUISOLINE]	6.9	11	9	14	13	19	30	9.2	13	19	3.7	6	17	27	41	8.8	13	19	–	–
N[C@@H](Cc1ccc(N(CCCl)CCCl)cc1)C(=O)O [MELPHALAN]	–	–	–	–	–	–	–	–	–	–	–	–	–	–	–	–	–	–	Insoluble	Activity (Salmon testes DNA [2]): Active
NC[C@@H]1O[C@H](O[C@H]2[C@@H](O)[C@H](O[C@@H]3[C@@H](O)[C@H](N)C[C@H](N)[C@H]3O[C@H]3O[C@H](CN)[C@@H](O)[C@H](O)[C@H]3N)O[C@@H]2CO)[C@H](N)[C@@H](O)[C@@H]1O [FRAMYCETIN]	–	–	–	–	–	–	–	–	–	–	–	–	–	–	–	–	–	–	Soluble	Activity (Salmon testes DNA [3]): Active
COc1ccc2cc1Oc1ccc(cc1)C[C@H]1c3cc(c(OC)cc3CCN1C)Oc1c(OC)c(OC)cc3c1[C@H](C2)N(C)CC3 [FANCHININ]	4.2	10	3.3	4.8	5	7.4	12	4	6	8.9	3	4.3	5.1	8.5	15	3.4	5.9	11	–	–
CN(C)CCN(Cc1cccs1)c1ccccn1 [METHAPYRILENE]	–	–	–	–	–	–	–	–	–	–	–	–	–	–	–	–	–	–	Insoluble	–
